Data published in ChEMBL document CHEMBL5653631, “A Potent and Selective ULK1 Inhibitor Suppresses Autophagy and Sensitizes Cancer Cells to Nutrient Stress” (iScience, 2018).
Blank lines part the entries; values can stand above or below the molecule they belong to.

Legend:
[1] = target: SRSF protein kinase 3 (Homo sapiens) (UniProt Q9UPE1); test: Inhibition of human recombinant MSSK1 at 500 nM related to control ULK1
[2] = target: Activin receptor type-2A (Homo sapiens) (UniProt P27037); test: Inhibition of human recombinant ACTR2 at 500 nM related to control ULK1
[3] = target: MAP/microtubule affinity-regulating kinase 3 (Homo sapiens) (UniProt P27448); test: Inhibition of human recombinant MARK3 at 40 nM in presence of ATP by radiometric assay relative to control
[4] = target: Serine/threonine-protein kinase PAK 6 (Homo sapiens) (UniProt Q9NQU5); test: Inhibition of human recombinant PAK6 at 40 nM in presence of ATP by radiometric assay relative to control
[5] = target: Ribosomal protein S6 kinase alpha-5 (Homo sapiens) (UniProt O75582); test: Inhibition of human recombinant MSK1 at 40 nM related to control ULK1
[6] = target: T1, Serine/threonine-protein kinase A-Raf (Homo sapiens) (UniProt P10398); test: Inhibition of human recombinant ARAF at 15 nM in presence of ATP by radiometric assay relative to control
T1 sequence (whole entry): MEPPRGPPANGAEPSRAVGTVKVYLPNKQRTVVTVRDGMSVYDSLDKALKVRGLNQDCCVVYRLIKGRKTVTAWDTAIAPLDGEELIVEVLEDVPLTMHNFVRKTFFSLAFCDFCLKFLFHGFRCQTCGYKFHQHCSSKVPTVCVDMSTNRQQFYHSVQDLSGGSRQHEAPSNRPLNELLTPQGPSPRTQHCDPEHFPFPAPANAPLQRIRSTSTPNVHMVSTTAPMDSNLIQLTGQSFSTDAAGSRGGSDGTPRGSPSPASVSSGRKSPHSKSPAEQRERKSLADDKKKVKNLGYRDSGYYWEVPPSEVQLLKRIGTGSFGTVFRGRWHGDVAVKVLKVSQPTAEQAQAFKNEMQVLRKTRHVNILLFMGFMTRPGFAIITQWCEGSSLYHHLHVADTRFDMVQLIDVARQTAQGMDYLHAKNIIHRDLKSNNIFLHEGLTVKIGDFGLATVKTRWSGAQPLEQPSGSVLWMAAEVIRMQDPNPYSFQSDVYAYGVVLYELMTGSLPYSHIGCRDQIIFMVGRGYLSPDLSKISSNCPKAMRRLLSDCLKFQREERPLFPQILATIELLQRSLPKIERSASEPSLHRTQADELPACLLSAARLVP
Summary of the method: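 Panel of 327 recombinant human kinases, each assayed in vitro by radiometric activity assay in duplicate at a single inhibitor concentration per compound, chosen with reference to its ULK1 inhibition. Activity remaining was expressed as percent of vehicle control, and percent inhibition was calculated as 100 minus percent activity remaining.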

[7] = target: Ribosomal protein S6 kinase alpha-1 (Homo sapiens) (UniProt Q15418); test: Inhibition of human recombinant RSK1 at 15 nM in presence of ATP by radiometric assay relative to control
[8] = target: T2, G protein-coupled receptor kinase 3 (Homo sapiens) (UniProt P35626); test: Inhibition of human recombinant BARK2 at 15 nM related to control ULK1
T2 sequence (whole entry): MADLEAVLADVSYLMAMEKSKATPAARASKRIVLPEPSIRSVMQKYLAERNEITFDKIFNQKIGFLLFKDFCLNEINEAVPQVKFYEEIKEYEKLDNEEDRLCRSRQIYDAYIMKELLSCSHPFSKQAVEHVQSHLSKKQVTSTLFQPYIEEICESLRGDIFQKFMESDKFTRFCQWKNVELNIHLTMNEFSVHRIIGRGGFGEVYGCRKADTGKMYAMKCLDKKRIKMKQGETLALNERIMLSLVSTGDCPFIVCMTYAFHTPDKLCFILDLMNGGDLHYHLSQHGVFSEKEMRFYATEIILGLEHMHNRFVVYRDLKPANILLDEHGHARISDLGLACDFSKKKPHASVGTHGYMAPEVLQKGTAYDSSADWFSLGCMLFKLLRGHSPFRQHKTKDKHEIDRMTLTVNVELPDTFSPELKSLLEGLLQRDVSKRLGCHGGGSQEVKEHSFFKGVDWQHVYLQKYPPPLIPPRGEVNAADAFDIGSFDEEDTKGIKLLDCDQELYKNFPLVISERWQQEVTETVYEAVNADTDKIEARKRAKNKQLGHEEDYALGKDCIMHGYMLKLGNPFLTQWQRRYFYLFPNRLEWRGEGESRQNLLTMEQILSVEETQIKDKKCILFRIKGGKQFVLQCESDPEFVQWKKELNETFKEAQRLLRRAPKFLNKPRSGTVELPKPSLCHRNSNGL

[9] = target: T3, Ephrin type-B receptor 1 (Homo sapiens) (UniProt P54762); test: Inhibition of human recombinant EphB1 at 15 nM related to control ULK1
T3 sequence (whole entry): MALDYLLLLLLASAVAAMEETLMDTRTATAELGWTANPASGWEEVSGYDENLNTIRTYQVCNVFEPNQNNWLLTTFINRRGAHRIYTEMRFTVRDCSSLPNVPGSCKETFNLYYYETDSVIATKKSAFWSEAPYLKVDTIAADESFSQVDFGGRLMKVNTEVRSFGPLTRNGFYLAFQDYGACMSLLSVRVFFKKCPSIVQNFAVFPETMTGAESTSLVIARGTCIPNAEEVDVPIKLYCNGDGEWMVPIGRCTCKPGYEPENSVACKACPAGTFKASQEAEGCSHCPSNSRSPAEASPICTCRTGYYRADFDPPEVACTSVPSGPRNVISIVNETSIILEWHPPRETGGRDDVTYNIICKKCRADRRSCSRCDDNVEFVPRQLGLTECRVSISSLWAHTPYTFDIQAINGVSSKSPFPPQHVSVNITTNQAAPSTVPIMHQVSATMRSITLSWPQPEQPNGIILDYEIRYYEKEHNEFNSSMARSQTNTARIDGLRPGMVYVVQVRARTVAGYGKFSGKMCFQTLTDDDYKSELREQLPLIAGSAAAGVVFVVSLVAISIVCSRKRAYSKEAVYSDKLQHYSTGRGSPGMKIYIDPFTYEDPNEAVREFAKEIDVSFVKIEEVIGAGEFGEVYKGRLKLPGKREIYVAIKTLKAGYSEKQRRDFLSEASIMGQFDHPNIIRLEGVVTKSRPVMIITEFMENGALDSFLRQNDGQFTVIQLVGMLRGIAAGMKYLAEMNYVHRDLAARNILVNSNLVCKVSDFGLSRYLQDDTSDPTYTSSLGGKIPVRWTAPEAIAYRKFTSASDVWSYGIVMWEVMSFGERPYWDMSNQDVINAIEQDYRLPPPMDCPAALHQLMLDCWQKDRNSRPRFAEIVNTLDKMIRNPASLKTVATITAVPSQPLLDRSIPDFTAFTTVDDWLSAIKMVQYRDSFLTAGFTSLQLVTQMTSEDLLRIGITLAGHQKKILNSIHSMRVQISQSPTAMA

[10] = target: Interferon-induced, double-stranded RNA-activated protein kinase (Homo sapiens) (UniProt P19525); test: Inhibition of human recombinant PKR at 15 nM related to control ULK1

fold change (FC) [1]: 0.2 | fold change (FC) [2]: 0.04
Structure (SMILES): CNC(=O)c1ccccc1Oc1nc(Nc2cc(OC)c(OC)c(OC)c2)ncc1Br

inhibition [3]: 15% | inhibition [4]: 7% | fold change (FC) [5]: 0
Structure (SMILES): O=C(N[C@@H](C1CC1)C(F)(F)F)c1cc(-c2cnn3cc(-c4ccc(F)cc4)cnc23)cs1

inhibition [6]: 6% | inhibition [7]: 23% | fold change (FC) [8]: 0 | fold change (FC) [9]: 0.14 | fold change (FC) [10]: 0.02
Structure (SMILES): CC(C)[C@H](NC(=O)c1cc(-c2cnn3cc(-c4ccc(OCCN5CCCCC5)cc4)cnc23)cs1)C(F)(F)F
